Laboratory results from ChEMBL document CHEMBL1128250, “Structure-activity studies of 2,3,4,4a,5,9b-hexahydroindeno[1,2-c]pyridines as antispermatogenic agents for male contraception” (1995).
“And” between values parts separate entries of the source, which are not always exact repeats. Identical values can stand only once.

Tests used:
Mus musculus [1] = test: Tested for its effect on spermatogenic index 3 days after single oral dose (90 mg/kg) in mice; format: functional
Procedure, shortened: (§1)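 CD-1 outbred Swiss albino male mice, 5 per dose, single gavage on day 0 at 10 mL/kg. Vehicle was 0.15 M acetate buffer pH 5, ethanol/Tween-20/water (3:7:90), or 1% Tween-20 in water. CO2 euthanasia 72 h later. Testes weighed and histologically scored (spermatogenic index 0–6). Values are % reduction versus the assay's vehicle control. Positive control was 30 mg/kg of the parent compound. Significance by Dunnett's one-tailed t-test, p < 0.05.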

Mus musculus [2] = test: Tested for its effect on mouse testes weight 3 days after single oral dose (90 mg/kg); format: functional, Testis; procedure, shortened: as §1
Mus musculus [3] = test: tested for its effect on spermatogenic index 3 days after single oral dose (10 mg/kg); format: functional
Procedure, shortened: (§2)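 Male CD-1 (ICR)BR outbred Swiss albino mice, 5/dose, single oral gavage dose (10 mL/kg) on day 0 in acetate buffer pH 5 or Tween-20-based vehicle; killed 72 h later. Testis cross-sections scored histologically on a 0–6 spermatogenic index (Sertoli only to >100 late spermatids/tubule). Reported as % reduction versus vehicle control; Dunnett's one-tailed t-test.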

Mus musculus [4] = test: tested for its effect on spermatogenic index 3 days after single oral dose (30 mg/kg); format: functional; procedure, shortened: as §2
Mus musculus [5] = test: tested for its effect on testes weight 3 days after single oral dose (90 mg/kg); format: functional, Testis
Procedure, shortened: (§3)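 Male CD-1 (ICR)BR outbred Swiss albino mice, 5/dose, given one oral gavage dose (10 mL/kg) on day 0 in 0.15 M acetate buffer pH 5, ethanol/Tween-20/water (3:7:90), or 1% Tween-20 in water; vehicle and positive-control groups in each assay. Killed by CO2 72 h later; testes weighed. Expressed as % reduction versus vehicle control; Dunnett's one-tailed t-test.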

Mus musculus [6] = test: Tested for its effect on testes weight 3 days after single oral dose (90 mg/kg); format: functional, Testis; procedure, shortened: as §1
Mus musculus [7] = test: Tested for its effect on spermatogenic index 3 days after single oral dose (90 mg/kg),; format: functional; procedure, shortened: as §1
Mus musculus [8] = test: tested for its effect on testes weight 3 days after single oral dose (30 mg/kg); format: functional, Testis; procedure, shortened: as §3
Mus musculus [9] = test: tested for its effect on spermatogenic index 3 days after single oral dose (90 mg/kg); format: functional; procedure, shortened: as §2
Mus musculus [10] = test: Tested for its effect on testes weight 3 days after single oral dose (10 mg/kg); format: functional, Testis; procedure, shortened: as §1
Mus musculus [11] = test: Tested for its effect on spermatogenic index 3 days after single oral dose (10 mg/kg),; format: functional; procedure, shortened: as §1
Mus musculus [12] = test: Tested for its effect on pregnancy index of male CD-1 mice when dosed with 15 mg/kg (Dunnett's one-tailed t-test, p<0.05); format: functional
Procedure, shortened: (§4)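 Male CD-1 mice (8–10/group) gavaged daily for 35 days, vehicle 1% Tween-20 in water, 10 mL/kg. From the day after the last dose, each male was housed with two females for up to 5 days, with vaginal copulatory plugs checked each morning. Pregnancy index is litters born per number of females.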

Mus musculus [13] = test: Tested for its effect on pregnancy index of male CD-1 mice when dosed with 3.75 mg/kg Data are means +/-standard error of the mean (n=4).; format: functional; procedure, shortened: as §4
Mus musculus [14] = test: Tested for its effect on pregnancy index of male CD-1 mice when dosed with 7.5 mg/kg (Dunnett's one-tailed t-test, p<0.05); format: functional; procedure, shortened: as §4
Mus musculus [15] = test: Tested for its effect on testes weight of male CD-1 mice when dosed with 15 mg/kg (Dunnett's one-tailed t-test, p<0.05); format: functional, Testis
Procedure, shortened: (§5)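 Male CD-1 mice gavaged daily for 35 days in 1% Tween-20 in water at 10 mL/kg. Half of each group was killed 7 days after the last dose; testes were weighed and sectioned for histology. Spermatogenic index was scored 0–6 from the cell types and late spermatids per tubule. Mean ± SEM; Dunnett's one-tailed t-test versus control.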

Mus musculus [16] = test: Tested for its effect on testes weight of male CD-1 mice when dosed with 3.75 mg/kg Data are means +/-standard error of the mean (n=4).; format: functional, Testis; procedure, shortened: as §5
Mus musculus [17] = test: Tested for its effect on testes weight of male CD-1 mice when dosed with 7.5 mg/kg (Dunnett's one-tailed t-test, p<0.05); format: functional, Testis; procedure, shortened: as §5
Mus musculus [18] = test: Tested for its effect on spermatogenic index of male CD-1 mice when dosed with 15 mg/kg (Dunnett's one-tailed t-test, p<0.05); format: functional; procedure, shortened: as §5
Mus musculus [19] = test: Tested for its effect on spermatogenic index of male CD-1 mice when dosed with 3.75 mg/kg Data are means +/-standard error of the mean (n=4).; format: functional; procedure, shortened: as §5
Mus musculus [20] = test: Tested for its effect on spermatogenic index of male CD-1 mice when dosed with 7.5 mg/kg (Dunnett's one-tailed t-test, p<0.05); format: functional; procedure, shortened: as §5
Mus musculus [21] = test: Tested for its effect on spermatogenic index 3 days after single sub cutaneous dose (10 mg/kg); format: functional
Procedure, shortened: (§6)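 Single subcutaneous injection, 10 mL/kg, to male CD-1 mice (5 per dose) in ethanol/Tween-20/water (3:7:90, v/v/v) on day 0. Mice were killed at 72 h; testes were weighed and histology scored for spermatogenic index (0–6). Results are % reduction from the vehicle control, with a 30 mg/kg positive control group. Dunnett's one-tailed t-test.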

Mus musculus [22] = test: Tested for its effect on testes weight 3 days after single oral dose (30 mg/kg); format: functional, Testis; procedure, shortened: as §1
Mus musculus [23] = test: Tested for its effect on testes weight 3 days after single sub cutaneous dose (30 mg/kg); format: functional, Testis; procedure, shortened: as §6
Mus musculus [24] = test: Tested for its effect on testes weight 3 days after single sub cutaneous (10 mg/kg); format: functional, Testis; procedure, shortened: as §6
Mus musculus [25] = test: Tested for its effect on testes weight 3 days after single sub cutaneous dose (3 mg/kg); format: functional, Testis; procedure, shortened: as §6
Mus musculus [26] = test: Tested for its effect on spermatogenic index 3 days after single oral dose (10 mg/kg); format: functional
Procedure, shortened: (§7)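 Male CD-1 (ICR) mice, 7 weeks old on arrival, 5 per dose, single gavage of 10 mL/kg on day 0. Vehicle was 0.15 M acetate buffer pH 5, ethanol/Tween-20/water 3:7:90, or 1% Tween-20. Mice were killed with CO2 at 72 h and testes weighed and scored for spermatogenic index (0–6 scale). Results are % reduction versus the vehicle control. Dunnett's one-tailed t-test.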

Mus musculus [27] = test: Tested for its effect on spermatogenic index 3 days after single oral dose (3 mg/kg); format: functional; procedure, shortened: as §7
Mus musculus [28] = test: Tested for its effect on spermatogenic index 3 days after single oral dose (30 mg/kg); format: functional; procedure, shortened: as §1
Mus musculus [29] = test: Tested for its effect on spermatogenic index 3 days after single oral dose (90 mg/kg); format: functional; procedure, shortened: as §1
Mus musculus [30] = test: Tested for its effect on mouse testes weight 3 days after single oral dose (30 mg/kg); format: functional, Testis; procedure, shortened: as §1
Mus musculus [31] = test: Tested for its effect on spermatogenic index 3 days after single oral dose (30 mg/kg) in mice; format: functional; procedure, shortened: as §1
Mus musculus [32] = test: Tested for its effect on spermatogenic index 3 days after single sub cutaneous dose (3 mg/kg); format: functional; procedure, shortened: as §6
Mus musculus [33] = test: Tested for its effect on testes weight 3 days after single oral dose (3 mg/kg); format: functional, Testis; procedure, shortened: as §7
Mus musculus [34] = test: Tested for its effect on mouse testes weight 3 days after single oral dose (10 mg/kg); format: functional, Testis; procedure, shortened: as §1
Mus musculus [35] = test: Tested for its effect on mouse testes weight 3 days after single oral dose (3 mg/kg); format: functional, Testis; procedure, shortened: as §1
Mus musculus [36] = test: Tested for its effect on spermatogenic index 3 days after single oral dose (10 mg/kg) in mice; format: functional; procedure, shortened: as §1
Mus musculus [37] = test: Tested for its effect on spermatogenic index 3 days after single oral dose (3 mg/kg) in mice; format: functional; procedure, shortened: as §1
Mus musculus [38] = test: Tested for its effect on spermatogenic index 3 days after single oral dose (3 mg/kg),; format: functional; procedure, shortened: as §7

SMILES	Reduction (Mus musculus [6]) [%]	Reduction (Mus musculus [10]) [%]	Reduction (Mus musculus [21]) [%]	Reduction (Mus musculus [22])	Reduction (Mus musculus [23]) [%]	Reduction (Mus musculus [24]) [%]	Reduction (Mus musculus [25]) [%]	Reduction (Mus musculus [26]) [%]	Reduction (Mus musculus [27]) [%]	Reduction (Mus musculus [28])	Reduction (Mus musculus [29]) [%]	Reduction (Mus musculus [33]) [%]	also measured
CCN1CC[C@H]2[C@@H](c3ccc(C)cc3)c3cc(C)ccc3[C@H]2C1.Cl	–	–	–	–	–	–	–	–	–	–	–	–	Reduction (Mus musculus [1]): -9%; Reduction (Mus musculus [2]): 2%
Cc1ccc([C@@H]2c3cc(C)ccc3[C@H]3CN(C)CC[C@@H]23)cc1.Cl	8	–	–	–	–	–	–	–	–	–	–	–	Reduction (Mus musculus [3]): 26%; Reduction (Mus musculus [4]): 38%; Reduction (Mus musculus [5]): 7%; Reduction (Mus musculus [7]): -3%; Reduction (Mus musculus [8]): 18%
CCN1CC[C@H]2[C@H](c3ccc(C)cc3C)c3cc(C)ccc3[C@H]2C1.Cl	–	1	–	–	–	–	–	–	–	–	–	–	Reduction (Mus musculus [4]): 3%; Reduction (Mus musculus [9]): 30%; Reduction (Mus musculus [5]): 11%; Reduction (Mus musculus [11]): 0%; Reduction (Mus musculus [8]): 6%
CCN1CC[C@H]2[C@H](c3ccc(C(=O)OC)cc3)c3cc(C)ccc3[C@H]2C1.Cl	–	17	28	32% and 30%	19	1	10	27	5	57% and 46% and 61%	68	–	Pregnancy index (Mus musculus [12]): 0; Pregnancy index (Mus musculus [13]): 16; Pregnancy index (Mus musculus [14]): 2; Testes weight (Mus musculus [15]): 108.94 mg; Testes weight (Mus musculus [16]): 219.08 mg; Testes weight (Mus musculus [17]): 114.7 mg; Spermatogenic index (Mus musculus [18]): 1.6; Spermatogenic index (Mus musculus [19]): 5.5; Spermatogenic index (Mus musculus [20]): 3; Reduction (Mus musculus [7]): -5%
CCN1CC[C@H]2[C@H](c3ccc(C)cc3)c3ccccc3[C@H]2C1.Cl	20	5	–	3%	–	–	–	–	–	20%	35	–	Reduction (Mus musculus [11]): 0%
Cc1ccc([C@H]2c3cc(C)ccc3[C@H]3CN(C)CC[C@@H]23)cc1.Cl	–	–	–	–	–	–	–	–	–	–	–	–	Reduction (Mus musculus [30]): 12%; Reduction (Mus musculus [31]): 7%
CCCOC(=O)c1ccc([C@@H]2c3cc(C)ccc3[C@H]3CN(CC)CC[C@@H]23)cc1.Cl	–	3	13	31%	17	10	7	33	2	56% and 43%	–	11	Reduction (Mus musculus [32]): -1%
CCN1CC[C@H]2[C@H](c3ccc(OC)cc3)c3cc(C)ccc3[C@H]2C1.Cl	–	–	–	–	–	–	–	–	–	–	–	–	Reduction (Mus musculus [1]): -5%; Reduction (Mus musculus [34]): -17%; Reduction (Mus musculus [35]): -7%; Reduction (Mus musculus [2]): 5%; Reduction (Mus musculus [36]): -6%; Reduction (Mus musculus [37]): 2%
CCN1CC[C@H]2[C@H](c3ccc(C(=O)O)cc3)c3cc(C)ccc3[C@H]2C1.Cl (stereo in doubt; 10k)	–	24	27	28%	17	-3	5	36	–	51% and 35%	–	13	Reduction (Mus musculus [32]): 8%; Reduction (Mus musculus [38]): 2%
CCN1CC[C@H]2[C@H](c3ccc(C(=O)O)cc3)c3cc(C)ccc3[C@H]2C1.Cl (stereo in doubt; (d)-10k)	27	26	–	16%	–	–	–	40	21	67%	70	-5	–
